Experimental data as given in ChEMBL document CHEMBL2311346, “An unprecedented reversible mode of action of β-lactams for the inhibition of human fatty acid amide hydrolase (hFAAH)” (Eur J Med Chem, 2013).
Activity calls are given as the source filed them. No cut-off for these calls is given here.

Tests used:
[1] = target: T1, Monoglyceride lipase (Homo sapiens) (UniProt Q99685); test: Inhibition of human recombinant MAGL using [3H]-2-OG as substrate at 1 mM incubated for 30 mins at room temperature followed by incubation at 37 degC for 10 mins by liquid scintillation assay
T1 sequence (whole entry): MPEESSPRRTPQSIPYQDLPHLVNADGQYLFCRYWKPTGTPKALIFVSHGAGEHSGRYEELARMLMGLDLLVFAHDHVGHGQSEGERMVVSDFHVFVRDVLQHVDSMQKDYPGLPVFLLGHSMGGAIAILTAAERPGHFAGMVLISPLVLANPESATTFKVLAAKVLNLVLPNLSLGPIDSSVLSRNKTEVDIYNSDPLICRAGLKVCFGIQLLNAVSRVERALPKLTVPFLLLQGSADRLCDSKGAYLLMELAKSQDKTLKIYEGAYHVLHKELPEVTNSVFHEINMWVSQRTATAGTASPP

[2] = target: T2, Fatty-acid amide hydrolase 1 (Homo sapiens, UniProt O00519); test: Inhibition of human recombinant FAAH-mediated [3H]AEA hydrolysis after 10 mins by liquid scintillation assay
T2 sequence (O00519 whole entry): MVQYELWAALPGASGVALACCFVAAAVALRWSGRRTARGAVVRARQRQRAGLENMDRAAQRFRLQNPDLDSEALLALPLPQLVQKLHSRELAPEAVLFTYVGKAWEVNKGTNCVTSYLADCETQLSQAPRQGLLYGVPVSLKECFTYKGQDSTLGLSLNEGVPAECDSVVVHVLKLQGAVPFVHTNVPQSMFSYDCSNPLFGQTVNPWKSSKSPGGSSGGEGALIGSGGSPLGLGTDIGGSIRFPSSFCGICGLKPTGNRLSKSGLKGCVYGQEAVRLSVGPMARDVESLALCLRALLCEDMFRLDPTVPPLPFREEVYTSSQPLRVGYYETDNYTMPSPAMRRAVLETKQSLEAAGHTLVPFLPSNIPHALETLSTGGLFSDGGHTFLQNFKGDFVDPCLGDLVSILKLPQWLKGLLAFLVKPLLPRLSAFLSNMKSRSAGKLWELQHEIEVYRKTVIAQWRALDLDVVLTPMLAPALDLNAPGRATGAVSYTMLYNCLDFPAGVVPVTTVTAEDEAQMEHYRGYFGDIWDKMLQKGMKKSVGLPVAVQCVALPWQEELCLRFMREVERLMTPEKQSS
Outline: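 Human recombinant FAAH in 10 mM Tris–HCl, 1 mM EDTA, 0.1% BSA, pH 7.4, with compound in DMSO (DMSO controls) and [3H]-AEA (2 µM final), 37 °C for 10 min. Ice-cold chloroform/methanol stop, centrifugation, [3H]-ethanolamine in upper methanol/buffer phase counted by scintillation. Buffer-only blank subtracted; IC50 from three independent experiments.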

[3] = target: T3, Fatty-acid amide hydrolase 1 (Homo sapiens) (UniProt O00519); test: Competitive reversible inhibition of human recombinant FAAH using [3H]AEA as substrate incubated up to 90 mins by compound dilution method
T3 sequence (whole entry): T2 sequence (O00519 whole entry)
Outline: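 Wash-out: human recombinant FAAH (27.5 µg) preincubated 1 h at room temperature with inhibitor or DMSO in 15 µL, at concentrations inhibiting before but not after dilution; diluted 100-fold in assay buffer. Aliquots taken at 0, 30 and 90 min post-dilution, given [3H]-AEA (2 µM final), 37 °C for 30 min; stopped with chloroform/methanol; aqueous phase counted; buffer blank subtracted.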

Monoglyceride lipase = target: T4, Monoglyceride lipase (Homo sapiens, UniProt Q99685); test: Inhibition of human recombinant MAGL using [3H]-2-OG as substrate incubated for 30 mins at room temperature followed by incubation at 37 degC for 10 mins by liquid scintillation assay
T4 sequence (Q99685 whole entry): T1 sequence (whole entry)
Outline: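 Purified human recombinant MAGL in 10 mM Tris–HCl, 1 mM EDTA, 0.1% BSA, pH 8.0, with compound in DMSO (DMSO controls) and [3H]-2-OG (2 µM final). Preincubated 20 °C for 30 min, then 37 °C for 10 min. Ice-cold chloroform/methanol stop; lower chloroform phase counted by liquid scintillation; buffer-only blank subtracted.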

Homo sapiens = species: Homo sapiens; test: Selectivity ratio of IC50 for human recombinant MAGL to IC50 for human recombinant FAAH
[4] = target: T3, Fatty-acid amide hydrolase 1 (Homo sapiens); test: Irreversible inhibition of human recombinant FAAH using [3H]AEA as substrate incubated up to 90 mins by compound dilution method

SMILES	IC50 [2] [nM]	IC50 (Monoglyceride lipase) [nM]	further results
C=CCNC(=S)N1C[C@@H]([C@@H](C)OC(=O)CCCc2ccccc2)C1=O	146	–	inhibition (INH) [1]: 60%
O=C(CCCCCCc1ccccc1)c1nc2ncccc2o1	–	–	inhibition [3]: Active
C=CCNC(=S)N1C[C@@H]([C@@H](C)OC(=O)COCc2ccccc2)C1=O	1040	122000	–
C=CCNC(=S)N1C[C@@H]([C@@H](C)OC(=O)NCCc2ccccc2)C1=O	959	–	inhibition (INH) [1]: 25%
C=CCNC(=O)N1C[C@@H]([C@@H](C)OC(=O)NCCc2ccccc2)C1=O	28.6	–	–
C=CCOC(=O)N1C[C@@H]([C@@H](C)OC(=O)COCc2ccccc2)C1=O	30.1	–	–
C=CCOC(=O)N1C[C@@H]([C@@H](C)OC(=O)CCCc2ccccc2)C1=O	3.65	10300	inhibition [3]: Active; Ratio IC50 (Homo sapiens): 2800
C=CCNC(=O)N1C[C@@H]([C@@H](C)OC(=O)CCCc2ccccc2)C1=O	5.56	98400	Ratio IC50 (Homo sapiens): 18000
C=CCCC(=O)N1C[C@@H]([C@@H](C)OC(=O)CCCc2ccncc2)C1=O	310	–	–
C=CCOC(=O)N1C[C@@H]([C@@H](C)OC(=O)NCCc2ccccc2)C1=O	12.1	–	–
C=CCCC(=O)N1C[C@@H]([C@@H](C)OC(=O)CCCc2ccccc2)C1=O	–	4060	–
C=CCNC(=O)N1C[C@@H]([C@@H](C)OC(=O)COCc2ccccc2)C1=O	70.9	56800	–
CCCSC(=O)N1C[C@@H]([C@@H](C)OC(=O)CCCc2ccccc2)C1=O	12.1	19000	inhibition [3]: Active
C=CCCC(=O)N1C[C@@H]([C@@H](C)OC(=O)COCc2ccccc2)C1=O	30.9	–	–
C=CCCC(=O)N1C[C@@H]([C@@H](C)OC(=O)NCCc2ccccc2)C1=O	33.2	–	–
NC(=O)c1cccc(-c2cccc(OC(=O)NC3CCCCC3)c2)c1	–	–	inhibition [4]: Active
